SMARCA2 act: SMARCA2 function activation, primary screen. actives 1% (n = 370,000). activation, % at 9.1 µM. MG213 cells, MMTV-luciferase reporter, dexamethasone, overnight; in the data active = activation above about 7.8%;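 note: 0% = vehicle wells and 100% = reference activator wells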
ASAP1 inh: blocks human ASAP1-stimulated Arf1 GTP hydrolysis; GDP FP detection; inhibition, % at 16.5 µM; actives 0.19% (n = 360,000); AID 624377; in the data active = inhibition above about 25%;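 note: 0% = vehicle with enzyme and substrate and 100% = no enzyme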
Target sequence (Q9ULH1 325-724 limits assumed): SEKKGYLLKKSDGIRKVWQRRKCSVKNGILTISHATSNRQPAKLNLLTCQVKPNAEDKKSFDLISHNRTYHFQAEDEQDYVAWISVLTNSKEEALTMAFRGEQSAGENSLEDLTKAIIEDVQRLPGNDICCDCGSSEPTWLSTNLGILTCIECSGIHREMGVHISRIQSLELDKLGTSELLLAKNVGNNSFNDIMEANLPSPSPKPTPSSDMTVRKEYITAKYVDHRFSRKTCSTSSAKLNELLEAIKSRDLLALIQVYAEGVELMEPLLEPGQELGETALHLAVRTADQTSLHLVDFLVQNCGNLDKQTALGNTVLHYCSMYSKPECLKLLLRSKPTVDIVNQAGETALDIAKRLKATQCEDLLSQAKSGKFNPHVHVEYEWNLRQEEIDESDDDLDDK
ARFGAP1 inhibitor: rat ARFGAP1 inhibition; inhibition, % at 16.5 µM; Q62848; actives 0.26% (n = 360,000); AID 651572; Arfgap1-stimulated ARF1 GTP hydrolysis, GDP FP detection;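 active = inhibition above a per-plate limit, mean inhibition of low control wells plus 3 SD, cut at about 25% in these data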;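 note: 0% = DMSO wells with enzyme and 100% = wells lacking Arfgap1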
Target sequence (Q62848 1-136 limits assumed): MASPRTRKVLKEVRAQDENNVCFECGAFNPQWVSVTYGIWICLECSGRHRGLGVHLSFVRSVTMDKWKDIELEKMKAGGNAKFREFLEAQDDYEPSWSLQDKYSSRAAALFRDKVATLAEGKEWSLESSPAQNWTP
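Repeats: one replicate per compound; assay system: rat Arfgap1 catalytic domain, aa 1-136; times: enzyme reaction 120 min at 25 °C after 20 min preincubation; detection: FP of antibody-bound GDP Alexa 633 tracer, ex 620/em 688 nm; benchmarks: high control wells lacking Arfgap1, low control full reaction with DMSO; reagent: human ARF1(Δ1-17)-GTP substrate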
esBAF inh: SWI/SNF esBAF complex inhibition. reporter increase, % at 12.5 µM. actives 2% (n = 350,000). mouse ES cells, Bmi1-luciferase knock-in reporter, 24 h; 100% = twice the neutral-well signal; in the data active = activation above about 40%; inconclusive = no clear call, values can overlap the other calls;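 note: 0% = median of the plate's neutral control wells and 100% = double that signal; a rise in the Bmi1 reporter signal indicates esBAF inhibition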
* marks the source's active call; other numbers are inactive results; ? = inconclusive; . = no result given. Shown are actives, neighbours in structure and some others; about 2.6% of the full set was active somewhere.

SMILES | SMARCA2 act | ASAP1 inh | ARFGAP1 inhibitor | esBAF inh
CCOC(=O)Nc1nnc(-c2ccc(OC)cc2)s1 | 3 | -3 | -2 | 79*
Cc1ccc2nc(-c3cccc(N)c3)oc2c1 | 0 | -3 | 15 | .
Cc1noc(C)c1NC(=O)Nc1cccc2c1O[C@@H](CN(C)Cc1ccncc1)[C@H](C)CN([C@@H](C)CO)C2=O | . | . | . | -1
Cc1ccc2nc(-c3cccc(Cl)c3)c(Cc3ccsc3)n2c1 | 2 | 4 | -5 | .
CC=Cc1ccc2n(c1=O)C[C@H]1[C@H](CO)[C@@H](C(=O)N3CCOCC3)N(CC3CC3)[C@@H]21 (mixture of isomers) | . | . | . | 1
O=C(c1cc2ccccc2oc1=O)N(Cc1ccco1)C1CCS(=O)(=O)C1 (configuration not stated) | 5 | 4 | 9 | 82*
O=C(C[C@@H]1C=C[C@H](NC(=O)c2cccnc2)[C@@H](CO)O1)NCCN1CCCCC1 | . | . | . | -3
CC(=O)Nc1nc(C)cs1 | 2 | 1 | 6 | 6
CC(C)NC(=O)Nc1ccc2c(c1)CC(=O)N([C@H](C)CO)C[C@H](C)[C@H](CN(C)C(=O)Nc1ccc(F)cc1)O2 | . | . | . | -4
Cc1ccccc1NC(=S)c1nc2ccccc2[nH]1 | 0 | -8 | -8 | 49*
O=C(O)c1ccc(NC(=S)NC(=O)c2ccc3ccccc3c2)cc1 | 5 | -1 | 5 | 41*
O=c1c2ccccc2oc2cc(-c3ccc(CN4CCOCC4)cc3)ccc12 | 5 | 4 | 7 | 77*
C[C@@H]1CCCCO[C@H](CN(C)Cc2ccncc2)[C@@H](C)CN([C@@H](C)CO)C(=O)c2cc(NS(=O)(=O)c3cn(C)cn3)ccc2O1 | . | . | . | 2
C[C@@H]1CCCCO[C@H](CN(C)Cc2ccc(C(=O)O)cc2)[C@@H](C)CN([C@H](C)CO)C(=O)c2cc(NC(=O)Nc3ccc(C(F)(F)F)cc3)ccc2O1 | . | . | . | -4
O=C(C[C@@H]1C=C[C@H](NC(=O)c2ccc(F)cc2)[C@H](CO)O1)NCCc1ccccc1 | . | . | . | 3
OC1CCN(c2c3c(nc4cc(-c5cccc(F)c5)nn24)CCCC3)CC1 | 3 | 12 | -2 | 104*
Cc1ccc(OCc2ccc([N+](=O)[O-])cc2)c([N+](=O)[O-])n1 | 2 | 0 | -6 | .
Cn1cnc2cc(NC(=O)c3ccc(Cl)cc3)ccc21 | 5 | -3 | -10 | 54*
C/C=C/c1cnc2c(c1)C(=O)N([C@H](C)CO)C[C@H](C)[C@@H](CN(C)S(=O)(=O)c1ccccc1)O2 | . | . | . | 4
O=C(Nc1ccc(N2CCCC2)cc1)c1ccccc1F | 4 | 11 | 6 | 42*
CO[C@H]1CN(C)C(=O)c2cc(NS(=O)(=O)c3cn(C)cn3)ccc2OC[C@H](C)N(CCC(F)(F)F)C[C@@H]1C | . | . | . | -8
Cc1ccc2cc(/C=N/Nc3nc4ccccc4[nH]3)c(Cl)nc2c1 | 7.8* | 10 | -2 | .
Nc1ccccc1C(=O)/C=C/c1ccc2c(c1)OCO2 | 7 | 10 | 3 | 73*
COc1ccc(-c2cc(C(=O)NCc3cccnc3)no2)cc1 | -1 | 3 | -4 | 25
Cc1ccc([C@H]2C[C@@H](O)[C@H](n3cc(C4CC4)nn3)CN2CC2CCCCC2)cc1 | 7.8* | -2 | -5 | -1
SMILES | SMARCA2 act | ASAP1 inh | ARFGAP1 inhibitor | esBAF inh
Cc1ccc(S(=O)(=O)N(C)C[C@@H]2Oc3ccc(NC(=O)NC(C)C)cc3CC(=O)N([C@@H](C)CO)C[C@H]2C)cc1 | . | . | . | 0
C[C@H](CO)N1C[C@H](C)[C@H](CN(C)C)Oc2ccc(NC(=O)Nc3ccc(C(F)(F)F)cc3)cc2C1=O | . | . | . | 3
COc1ccccc1N/C=C/c1onc(C)c1[N+](=O)[O-] | 1 | -3 | -7 | .
N#Cc1cccc(-c2ccc3c(c2)[C@@H]2[C@@H](CCN2C(=O)c2ccncc2)[C@@H](CO)N3)c1 | . | . | . | 61*
O=C(Nc1ccc(Cl)c(Cl)c1)C1=Cc2ccccc2OC1 | 3 | -3 | 11 | 57*
Cc1cccnc1NC(=O)COc1ccc2c(c1)CCC2 | 2 | 8 | 0 | 57*
CCOc1ccc(C(=O)Nc2cccc(C)n2)cc1 | 7 | -11 | 0 | -32
C=CCNc1nc(C(=O)OCC(=O)c2ccccc2)cs1 | 4 | -3 | -7 | 55*
C/C=C/c1ccc2c(c1)O[C@H](CN(C)C(=O)NC1CCCC1)[C@H](C)CN([C@@H](C)CO)S2(=O)=O | . | . | . | -1
CCOc1ccc(NC(=O)c2ccccc2OCC(=O)c2ccccc2)cc1 | 5 | 16 | 12 | 44*
COc1ccc(S(=O)(=O)N(C)C[C@H]2Oc3ccc(NC(=O)NC(C)C)cc3C(=O)N([C@@H](C)CO)C[C@H]2C)cc1 | . | . | . | -6
c1ccc(OCCNc2ccn3nc(-c4ccccc4)cc3n2)cc1 | -2 | 12 | -3 | 53*
CN(C)c1cccc(C(=O)n2cc(C(=O)c3cc(F)ccc3O)cn2)c1 | 7.8* | -1 | -8 | 52*
COc1cccc(-c2ccc3c(c2)O[C@@H](CN(C)C(=O)c2ccccc2F)[C@H](C)CN([C@H](C)CO)S3(=O)=O)c1 | . | . | . | 14
COc1ccc(S(=O)(=O)N(C)C[C@H]2Oc3ccc(NC(=O)NC4CCCCC4)cc3C(=O)N([C@@H](C)CO)C[C@@H]2C)cc1 | . | . | . | 2
Cc1nnc(SCC(=O)Nc2ccccc2)c2ccccc12 | 2 | 8 | 2 | 69*
CC(=O)C(C(C)=O)C1(O)C(=O)c2ccccc2C1=O | -3 | 27* | 32* | 2
C[C@@H]1CN([C@@H](C)CO)C(=O)c2cc(C3=CCCCC3)cnc2O[C@@H]1CN(C)C(=O)c1ccccc1 | . | . | . | 1
c1csc(-c2nnsc2-c2nc3ccccc3[nH]2)c1 | 6 | -7 | -11 | 40*
C[C@@H]1CN([C@H](C)CO)C(=O)c2cccc(NC(=O)Nc3ccc(F)cc3)c2O[C@@H]1CN(C)S(C)(=O)=O | . | . | . | 1
Cn1cnc2cc(NC(=O)COc3ccccc3)ccc21 | 4 | 8 | 10 | 43*
Cc1ccccc1C1=NC(c2ccc(F)cc2F)ON1 (configuration not stated) | 0 | -12 | -15 | 48*
CNC[C@@H]1Oc2ccc(NC(=O)Cn3cnnn3)cc2CC(=O)N([C@H](C)CO)C[C@@H]1C | . | . | . | 0
COc1ccc(OC)c(Cc2nnc(CCC(=O)N3CCCCCC3)o2)c1 | 2 | 9 | -7 | 52*
O=C(CSc1nc2ccccc2s1)N1CCCCC1 | 7 | 7 | 6 | 82*
C[C@@H]1CN([C@H](C)CO)C(=O)Cc2cc(NC(=O)Cc3cn(C)c4ccccc34)ccc2O[C@H]1CN(C)C(=O)Nc1ccc(F)cc1 | . | . | . | -2
O[C@H]1C[C@H](c2ccc(Cl)cc2)N(CC2CCCCC2)C[C@@H]1n1cc(C2CC2)nn1 | -3 | 11 | 4 | 19
O=C(C[C@@H]1C=C[C@@H](NC(=O)c2cccc(F)c2)[C@H](CO)O1)NCc1ccccc1 | . | . | . | -6
COc1cccc2cc(C(=O)OCC(=O)N3CC(C)OC(C)C3)c(=O)oc12 (configuration not stated) | 3 | -8 | 3 | 64*

Screens from PubChem BioAssay.
